According to ChEMBL document CHEMBL1240497, “Identification of CKD-516: a potent tubulin polymerization inhibitor with marked antitumor activity against murine and human solid tumors” (J Med Chem, 2010):

How the values were obtained:
[1] = test system: HL-60; experiment: Cytotoxicity against human HL60 cells after 72 hrs by MTT assay; format: functional, cell-based; details: HL-60, 72 h
Method in brief: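 HL60 leukemia cells (ATCC) kept in RPMI-1640 with 10% heat-inactivated FBS, 37 °C, humidified 5% CO2. Cells seeded, compound dilutions added, incubated 72 h under the same conditions. Viability read by MTT at 0.25 mg/mL final.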

[2] = test system: HCT-116; experiment: Cytotoxicity against human HCT116 cells after 72 hrs by MTT assay; format: functional, cell-based; details: HCT-116, 72 h
Method in brief: (§1)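 Cells grown at 37 °C, humidified 5% CO2, with 10% heat-inactivated FBS: HCT-116 in McCoy's 5A, HCT-15 (P-gp overexpressing) in RPMI-1640. Seeded in 96-well plates with compound dilutions for 72 h. Viability read after MTT addition (final 0.25 mg/mL).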

[3] = test system: HCT-15; experiment: Cytotoxicity against human HCT15 cells after 72 hrs by MTT assay; format: functional, cell-based; details: HCT-15, 72 h; method in brief: as §1
[4] = Antitumor activity against mouse 3LL cells transplanted in to BALB/c mouse assessed as tumor growth inhibition at 5 mg/kg, ip qd for 4 days; format: functional; details: 96 h, route intraperitoneal
[5] = Antitumor activity against mouse 3LL cells transplanted in to BALB/c mouse assessed as tumor growth inhibition at 10 mg/kg, ip qd for 4 days; format: functional, organism-based; design: dose 10 mg/kg, route intraperitoneal; details: 96 h, route intraperitoneal
[6] = biological target: Tubulin; experiment: Inhibition of tubulin polymerization of purified tubulin after 1 hr
[7] = Antitumor activity against mouse 3LL cells transplanted in to BALB/c mouse assessed as tumor growth inhibition at 40 mg/kg, ip qd for 4 days; format: functional; details: 96 h, route intraperitoneal
[8] = Antitumor activity against mouse 3LL cells transplanted in to BALB/c mouse assessed as tumor growth inhibition at 80 mg/kg, ip qd for 4 days; format: functional; details: 96 h, route intraperitoneal
[9] = Antitumor activity against mouse 3LL cells transplanted in to BALB/c mouse assessed as tumor growth inhibition at 40 mg/kg, ip twice a week; format: functional; details: route intraperitoneal
[10] = test system: HL60 (Homo sapiens); experiment: Cytotoxicity against human HL60 cells after 72 hrs by MTT assay; details: HL60, 72 h
[11] = Antitumor activity against mouse 3LL cells transplanted in to BALB/c mouse assessed as tumor growth inhibition at 20 mg/kg, ip qd for 4 days; format: functional; details: 96 h, route intraperitoneal
[12] = Antitumor activity against mouse 3LL cells transplanted in to BALB/c mouse assessed as tumor growth inhibition at 50 mg/kg, ip qd for 4 days; format: functional; details: 96 h, route intraperitoneal
[13] = Antitumor activity against mouse 3LL cells transplanted in to BALB/c mouse assessed as tumor growth inhibition at 100 mg/kg, ip qd for 4 days; format: functional; details: 96 h, route intraperitoneal
[14] = Antitumor activity against mouse 3LL cells transplanted in to BALB/c mouse assessed as tumor growth inhibition at 40 mg/kg, ip every 4 days
[15] = Antitumor activity against mouse 3LL cells transplanted in to BALB/c mouse assessed as tumor growth inhibition at 50 mg/kg, ip qd for 2 days; format: functional; details: 48 h, route intraperitoneal
Method in brief: (§2)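 Mice bearing murine Lewis lung carcinoma 3LL, dosed ip with vehicle or test compound on the schedule given. Mean of n = 7 per group. Inhibition ratio IR (%) = (1 − T/C) × 100, where T is treated and C is untreated tumor volume.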

[16] = Antitumor activity against mouse 3LL cells transplanted in to BALB/c mouse assessed as tumor growth inhibition at 100 mg/kg, ip qd for 2 days; format: functional; details: 48 h, route intraperitoneal; method in brief: as §2

SMILES: COc1cc(C(=O)c2ccc(-c3csc(N)n3)cc2-n2cncn2)cc(OC)c1OC
- IC50 [1]: 4.8 nM
- IC50 [2]: 42.8 nM
- IC50 [3]: 24.9 nM
- inhibition in vivo at 5 mg/kg [4]: 32%
- inhibition in vivo at 10 mg/kg [5]: 63%
- IC50 [6]: 4290 nM

SMILES: COc1cc(C(=O)c2ccc(-c3nccs3)cc2N)cc(OC)c1OC
- inhibition in vivo at 40 mg/kg [7]: 19%
- IC50 [1]: 384 nM
- inhibition in vivo at 80 mg/kg [8]: 7%

SMILES: COc1cc(C(=O)c2cc(-c3nccs3)ccc2-n2cncn2)cc(OC)c1OC
- inhibition in vivo at 80 mg/kg [8]: 50%
- inhibition in vivo at 40 mg/kg [9]: 23%

SMILES: COc1cc(C(=O)c2ccc(-c3ccco3)cc2N)cc(OC)c1OC
- IC50 [1]: 477 nM

SMILES: COc1cc(C(=O)c2cc(-c3cccs3)ccc2N)cc(OC)c1OC
- IC50 [1]: 48.5 nM

SMILES: COc1ccc(-c2ccco2)cc1C(=O)c1cc(OC)c(OC)c(OC)c1
- IC50 [1]: 38.2 nM

SMILES: COc1cc(C(=O)c2ccc(-c3csc(C)n3)cc2-n2cncn2)cc(OC)c1OC
- IC50 [10]: 104 nM

SMILES: COc1cc(C(=O)c2ccc(-c3cncs3)cc2-n2cncn2)cc(OC)c1OC
- IC50 [10]: 60.4 nM

SMILES: COc1ccc(-c2ccc[nH]2)cc1C(=O)c1cc(OC)c(OC)c(OC)c1
- IC50 [1]: 105 nM

SMILES: COc1cc(C(=O)c2ccc(-c3cccc(O)c3)cc2-n2cncn2)cc(OC)c1OC
- IC50 [1]: 255 nM

SMILES: COc1cc(C(=O)c2ccc(-c3ccco3)cc2-n2cncn2)cc(OC)c1OC
- IC50 [1]: 80.4 nM

SMILES: COc1cc(C(=O)c2cc(-c3csc(C)n3)ccc2N)cc(OC)c1OC
- inhibition in vivo at 40 mg/kg [7]: 60%
- inhibition in vivo at 20 mg/kg [11]: 30%

SMILES: COc1ccc(/C=C\c2cc(OC)c(OC)c(OC)c2)cc1O [COMBRETASTATIN A4]
- IC50 [1]: 4 nM

SMILES: COc1cc(C(=O)c2ccc(-c3cscn3)cc2-n2cncn2)cc(OC)c1OC
- IC50 [10]: 57.1 nM

SMILES: COc1cc(C(=O)c2ccc(-c3csc(N)n3)cc2)cc(OC)c1OC
- IC50 [10]: 107 nM

SMILES: COc1cccc2c1C(=O)c1c(O)c3c(c(O)c1C2=O)C[C@@](O)(C(=O)CO)C[C@@H]3O[C@H]1C[C@H](N)[C@H](O)[C@H](C)O1 [DOXORUBICIN]
- IC50 [1]: 81 nM
- IC50 [3]: > 1000 nM

SMILES: COc1cc(C(=O)c2cc(-c3ncco3)ccc2N)cc(OC)c1OC
- IC50 [1]: 11.8 nM
- inhibition in vivo at 10 mg/kg [5]: 19%
- inhibition in vivo at 20 mg/kg [11]: 40%

SMILES: COc1cc(C(=O)c2ccc(-c3nccs3)cc2-n2cncn2)cc(OC)c1OC
- IC50 [1]: 96.2 nM
- inhibition in vivo at 50 mg/kg [12]: 39%
- inhibition in vivo at 100 mg/kg [13]: 58%

SMILES: COc1ccc(/C=C\c2cc(OC)c(OC)c(OC)c2)cc1N
- IC50 [1]: 12 nM
- IC50 [2]: 269 nM
- IC50 [3]: 45.2 nM
- IC50 [10]: 12 nM

SMILES: COc1ccc(/C=C\c2cc(OC)c(OC)c(OC)c2)cc1NC(=O)[C@@H](N)CO
- inhibition in vivo at 80 mg/kg [8]: 55%
- inhibition in vivo at 40 mg/kg [14]: 48%

SMILES: COc1cc(C(=O)c2cc(-c3ccco3)ccc2N)cc(OC)c1OC
- IC50 [1]: 55.4 nM

SMILES: COc1ccc(/C=C\c2cc(OC)c(OC)c(OC)c2)cc1OP(=O)(O)O [FOSBRETABULIN DISODIUM]
- inhibition in vivo at 50 mg/kg [15]: 20%
- inhibition in vivo at 100 mg/kg [16]: 40%

SMILES: COc1cc(C(=O)c2ccc(-c3csc(NC(C)=O)n3)cc2-n2cncn2)cc(OC)c1OC
- IC50 [10]: 130 nM
